The values that follow come from ChEMBL document CHEMBL1143239, “The synthesis of bivalent 2beta-carbomethoxy-3beta-(3,4-dichlorophenyl)-8-heterobicyclo[3.2.1]octanes as probes for proximal binding sites on the dopamine and serotonin transporters” (Bioorg Med Chem, 2008).

The target in assay [1] is Sodium-dependent dopamine transporter (Homo sapiens, UniProt Q01959). The assay is described as follows: Displacement of [3H]WIN-35428 from human DAT expressed in transfected cell membrane. The assay is classed as cell membranes. The method in brief:
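Membranes from transfected cells stably expressing hDAT, labelled with [3H]WIN35,428 at 4 nM final, with serial drug dilutions made from DMSO stocks. Buffer Tris.HCl 50 mM, pH 7.4, NaCl 100 mM. Incubated 1 h at 22 °C. Filtered over 0.1% PEI-presoaked GF/B filters and counted. Nonspecific binding defined with 100 μM (-)-cocaine. IC50 reported as mean ± SEM of ≥3 experiments, each in triplicate.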
For orientation: Loss of bound radioactivity is the signal in a displacement assay; it reports binding, not function.

The target of assay [2] is Sodium-dependent serotonin transporter (Homo sapiens, UniProt P31645). Put plainly: Displacement of [3H]-citalopram from human SERT expressed in HEK293 cell membrane. The assay is classed as cell membranes. The method in brief:
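Competition binding on membranes of HEK-293 cells stably expressing SERT cDNA. [3H]citalopram fixed at 1 nM final, with a range of drug concentrations. Buffer Tris.HCl 50 mM, pH 7.4, NaCl 100 mM. Incubation 2 h at 0–4 °C, started by adding membranes. Rapid filtration through PEI-soaked GF/B filters, then scintillation counting. Nonspecific binding defined with 10 μM fluoxetine. IC50 reported as mean ± SEM of ≥3 experiments, each in triplicate.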

Chain of Sodium-dependent dopamine transporter (Q01959 whole entry): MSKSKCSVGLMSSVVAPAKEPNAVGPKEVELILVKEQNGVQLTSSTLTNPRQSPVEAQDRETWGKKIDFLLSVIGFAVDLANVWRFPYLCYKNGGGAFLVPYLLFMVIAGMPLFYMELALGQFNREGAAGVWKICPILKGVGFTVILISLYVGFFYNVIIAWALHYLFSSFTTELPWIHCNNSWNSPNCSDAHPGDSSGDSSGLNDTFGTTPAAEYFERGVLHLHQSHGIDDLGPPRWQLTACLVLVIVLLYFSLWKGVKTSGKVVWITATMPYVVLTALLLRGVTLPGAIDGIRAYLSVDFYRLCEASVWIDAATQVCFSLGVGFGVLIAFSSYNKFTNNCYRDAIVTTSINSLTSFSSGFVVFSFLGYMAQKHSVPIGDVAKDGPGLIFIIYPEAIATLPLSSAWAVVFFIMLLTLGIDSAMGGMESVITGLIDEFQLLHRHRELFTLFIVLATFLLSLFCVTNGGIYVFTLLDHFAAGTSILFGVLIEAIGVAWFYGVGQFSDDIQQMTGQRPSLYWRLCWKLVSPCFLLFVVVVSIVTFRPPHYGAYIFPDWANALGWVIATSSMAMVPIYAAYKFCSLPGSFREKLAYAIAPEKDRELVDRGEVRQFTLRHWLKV
Chain of Sodium-dependent serotonin transporter (P31645 whole entry): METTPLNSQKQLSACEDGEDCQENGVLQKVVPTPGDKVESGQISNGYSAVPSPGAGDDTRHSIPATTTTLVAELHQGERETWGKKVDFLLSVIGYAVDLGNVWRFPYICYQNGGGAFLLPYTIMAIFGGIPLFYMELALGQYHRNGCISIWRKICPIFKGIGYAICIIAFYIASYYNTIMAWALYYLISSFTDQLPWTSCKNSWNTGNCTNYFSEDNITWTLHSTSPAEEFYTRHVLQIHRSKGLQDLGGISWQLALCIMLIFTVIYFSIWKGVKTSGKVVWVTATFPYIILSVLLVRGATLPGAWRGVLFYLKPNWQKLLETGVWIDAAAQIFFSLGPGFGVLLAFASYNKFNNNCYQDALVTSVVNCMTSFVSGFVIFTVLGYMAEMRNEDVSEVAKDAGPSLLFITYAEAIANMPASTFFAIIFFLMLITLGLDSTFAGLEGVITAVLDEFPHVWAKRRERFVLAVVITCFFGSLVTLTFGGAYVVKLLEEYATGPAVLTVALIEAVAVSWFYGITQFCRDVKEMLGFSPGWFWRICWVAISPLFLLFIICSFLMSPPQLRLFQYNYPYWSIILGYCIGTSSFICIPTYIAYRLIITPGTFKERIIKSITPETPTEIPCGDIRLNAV

Broadly, the IC50 is the concentration that gives 50% inhibition. For the compound `CN1C2CCC1[C@@H](COC(=O)CCCCCCCCCCC(=O)OC[C@@H]1C3CCC(C[C@@H]1c1ccc(Cl)c(Cl)c1)N3C)[C@@H](c1ccc(Cl)c(Cl)c1)C2`, the IC50 in assay [1] was 115 nM; in assay [2], 140 nM. For `CN1C2CC[C@@H]1[C@@H](COC(=O)CCC(=O)OC[C@@H]1C3CCC(C[C@@H]1c1ccc(Cl)c(Cl)c1)S3)[C@@H](c1ccc(Cl)c(Cl)c1)C2`, the IC50 in assay [1] is 55 nM; in assay [2], 593 nM. Regarding `COC(=O)[C@@H]1C2CCC(C[C@@H]1c1ccc(Cl)c(Cl)c1)S2` (stereo not given in full), the figures for the IC50 in assay [1] and in assay [2] were 2 nM and 3 nM, respectively. `CN1C2CCC1[C@@H](COC(=O)CCCCC(=O)OC[C@@H]1C3CCC(C[C@@H]1c1ccc(Cl)c(Cl)c1)N3C)[C@@H](c1ccc(Cl)c(Cl)c1)C2`: the IC50 turned out to be 28 nM in assay [1] and 56 nM in assay [2]. In assay [2], `COC(=O)[C@@H]1C2CCC(C[C@@H]1c1ccc(Cl)c(Cl)c1)N2C` (stereo not given in full) registered a half-inhibitory concentration (IC50) of 2.5 nM. Take `CN1C2CCC1[C@@H](COC(=O)CCC(=O)OC[C@@H]1C3CCC(C[C@@H]1c1ccc(Cl)c(Cl)c1)N3C)[C@@H](c1ccc(Cl)c(Cl)c1)C2`: the IC50 turned out to be 12 nM in assay [1] and 106 nM in assay [2]. Take `CN1C2CC[C@@H]1[C@@H](COC(=O)CCC(=O)OC[C@H]1[C@@H](c3ccc(Cl)c(Cl)c3)CC3CC[C@H]1O3)[C@@H](c1ccc(Cl)c(Cl)c1)C2`: the concentration for half-maximal inhibition (IC50) stood at 67 nM in assay [1] and 405 nM in assay [2]. For `O=C(CCC(=O)OC[C@@H]1C2CCC(C[C@@H]1c1ccc(Cl)c(Cl)c1)S2)OC[C@@H]1C2CCC(C[C@@H]1c1ccc(Cl)c(Cl)c1)S2` the same measures were 1540 nM and 2200 nM. In the same order, the values of `O=C(CCC(=O)OC[C@@H]1C2CCC(C[C@@H]1c1ccc(Cl)c(Cl)c1)S2)OC[C@@H]1C2CCC(C[C@@H]1c1ccc(Cl)c(Cl)c1)O2` (stereo not given in full) are 2960 nM and 992 nM. For `CN1C2CCC1[C@@H](COC(=O)CCCCCCC(=O)OC[C@@H]1C3CCC(C[C@@H]1c1ccc(Cl)c(Cl)c1)N3C)[C@@H](c1ccc(Cl)c(Cl)c1)C2`, the half-maximal inhibitory concentration (IC50) worked out at 11 nM in assay [1] and 31 nM in assay [2].

As for `CN1C2CCC1[C@@H](COC(=O)CCCCCCCCC(=O)OC[C@@H]1C3CCC(C[C@@H]1c1ccc(Cl)c(Cl)c1)N3C)[C@@H](c1ccc(Cl)c(Cl)c1)C2`, the IC50 worked out at 31 nM in assay [1] and 17 nM in assay [2].

On to `COC(=O)[C@@H]1C2CCC(C[C@@H]1c1ccc(Cl)c(Cl)c1)O2` (stereo not given in full), for which the results for the 50% inhibitory concentration (IC50) in assay [1] and in assay [2] were 3.3 nM and 4.7 nM, respectively. For `CCCCCCC(=O)OC[C@H]1[C@@H](c2ccc(Cl)c(Cl)c2)CC2CC[C@H]1N2C`, the IC50 in assay [1] was 8 nM; in assay [2], 53 nM.
